Experiments:
Plasmodium falciparum [1] = experiment: Antiparasite activity against Plasmodium falciparum D6 assessed as growth inhibition incubated for 72 hrs by SYBR green fluorescence assay; assay type: functional, organism-based; details: D6, 72 h
Leishmania major [2] = experiment: Antiparasite activity against Leishmania major promastigotes assessed as growth inhibition incubated for 44 hrs by alamar blue dye based fluorescence assay; assay type: functional, organism-based
[3] = Toxicity against human HepG2 cells incubated for 48 hrs by MTT assay; assay type: cell-based; details: read-out: TC50
Leishmania major [4] = experiment: Antiparasite activity against luciferase-expressing Leishmania major amastigotes isolated from infected in mouse RAW264.7 cells assessed as growth inhibition incubated for 96 hrs by luciferase reporter gene assay; assay type: functional, organism-based; details: RAW264.7, 96 h
Trypanosoma cruzi [5] = experiment: Antiparasite activity against Trypanosoma cruzi Tulahuen expressing beta-galactosidase assessed as growth inhibition at 10 uM incubated for 96 hrs by CPRG dye based assay; assay type: functional; details: read-out: GI
Trypanosoma cruzi [6] = experiment: Antiparasite activity against Trypanosoma cruzi Tulahuen expressing beta-galactosidase assessed as growth inhibition incubated for 96 hrs by CPRG dye based assay; assay type: functional, organism-based
Plasmodium falciparum [7] = experiment: Antiparasite activity against drug resistant Plasmodium falciparum W2 assessed as growth inhibition incubated for 72 hrs by SYBR green fluorescence assay; assay type: functional, organism-based; details: W2, 72 h
Trypanosoma brucei [8] = experiment: Antiparasite activity against Trypanosoma brucei 427 assessed as growth inhibition incubated for 48 hrs by PrestoBlue based fluorescence assay; assay type: functional, organism-based; details: Trypanosoma brucei, 427, 48 h
[9] = Protein binding in plasma (unknown origin) assessed as fraction unbound; assay type: ADME, cell-free
Plasmodium falciparum [10] = experiment: Antiparasite activity against drug resistant Plasmodium falciparum C235 assessed as growth inhibition incubated for 72 hrs by SYBR green fluorescence assay; assay type: functional, organism-based; details: C235, 72 h
Hepatocyte = experiment: Intrinsic clearance in rat hepatocytes assessed per 10^6 cells; assay type: ADME, cell-based
Trypanosoma brucei [11] = experiment: Antiparasite activity against Trypanosoma brucei 427 assessed as growth inhibition at 5 uM incubated for 48 hrs by PrestoBlue based fluorescence assay; assay type: functional; details: Trypanosoma brucei, 427, 48 h; read-out: GI
[12] = Aqueous solubility of the compound; assay type: physicochemical; details: buffer
In short: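 Aqueous solubility measured as thermodynamic solubility.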

Structure (SMILES)	EC50 (Plasmodium falciparum [1])	EC50 (Leishmania major [2])	CC50 at 48 h [3]	EC50 (Leishmania major [4])	inhibition of growth at 10 µM (Trypanosoma cruzi [5])	EC50 (Trypanosoma cruzi [6])	EC50 (Plasmodium falciparum [7])	EC50 (Trypanosoma brucei [8])	Fu [9]	EC50 (Plasmodium falciparum [10])	CLH (Hepatocyte)	inhibition of growth at 5 µM (Trypanosoma brucei [11])	solubility [12]
CN1CCN(S(=O)(=O)c2ccc(-c3ccc4ncnc(Nc5ccc(OCc6cccc(F)c6)c(Cl)c5)c4c3)cc2)CC1	0.027 µM	2.8 µM	> 15 µM	1.6 µM	60%								
CN1CCN(S(=O)(=O)c2ccc(-c3ccc4c(Nc5ccc(OCc6cccc(F)c6)c(Cl)c5)ccnc4c3)cc2)CC1	0.019 µM	1 µM	> 4 µM	1.6 µM		0.73 µM	0.042 µM	0.079 µM	< 1%	0.039 µM			
O=S(=O)(c1ccc(-c2ccc3ncnc(Nc4ccc(OCc5ccccc5)c(Cl)c4)c3c2)cc1)N1CCOCC1	0.26 µM	0.5 µM	> 15 µM	> 15 µM	9.5%			1.4 µM					
CN1CCCN(S(=O)(=O)c2ccc(-c3ccc4ncc(C#N)c(Nc5ccc(OCc6cccc(F)c6)c(Cl)c5)c4c3)cc2)CC1	0.047 µM	0.92 µM	> 15 µM	1.6 µM		0.09 µM	0.1 µM	0.35 µM	< 1%	0.066 µM	37.95 µL/min		
Fc1cccc(COc2ccc(Nc3nccc4cc(-c5cccc(N6CCOCC6)c5)ccc34)cc2Cl)c1	2.8 µM	> 15 µM	> 28 µM	2.2 µM		> 50 µM	19 µM			4.7 µM		12%	
Fc1cccc(COc2ccc(Nc3ncnc4ccc(-c5cccc(N6CCOCC6)c5)cc34)cc2Cl)c1	0.23 µM	3 µM	> 15 µM	8 µM		1.8 µM		0.042 µM	< 1%				< 1 µM
N#Cc1cnc2ccc(-c3ccc(S(=O)(=O)N4CCOCC4)cc3)cc2c1Nc1ccc(OCc2cccc(F)c2)c(Cl)c1	0.16 µM	> 15 µM	> 15 µM	> 15 µM		> 50 µM	0.3 µM			0.24 µM		15%	
Fc1cccc(COc2ccc(Nc3nccc4ccc(-c5cccc(N6CCOCC6)c5)cc34)cc2Cl)c1	2.6 µM	> 15 µM	> 28 µM	6 µM		> 50 µM	19 µM			6.1 µM		0.1%	
O=S(=O)(c1ccc(-c2ccc3nccc(Nc4ccc(OCc5ccccc5)c(Cl)c4)c3c2)cc1)N1CCOCC1	0.032 µM	0.2 µM	> 5 µM	3.4 µM		49 µM	0.11 µM	2.1 µM	< 1%	0.054 µM	13.93 µL/min		< 1 µM
CN1CCCN(S(=O)(=O)c2ccc(-c3ccc4c(Nc5ccc(OCc6cccc(F)c6)c(Cl)c5)cnnc4c3)cc2)CC1	0.003 µM	6.4 µM	15 µM	0.24 µM		49 µM	0.013 µM	0.21 µM	< 1%	0.005 µM	36.72 µL/min		< 1 µM
Fc1cccc(COc2ccc(Nc3cnnc4cc(-c5cccc(N6CCOCC6)c5)ccc34)cc2Cl)c1	0.2 µM	9.8 µM	11 µM	> 15 µM		45 µM	0.23 µM	0.89 µM		0.41 µM			
Fc1cccc(COc2ccc(Nc3nncc4cc(-c5cccc(N6CCOCC6)c5)ccc34)cc2Cl)c1	0.24 µM	> 15 µM	> 15 µM	2.2 µM		> 50 µM	0.62 µM	1.4 µM		0.34 µM			
N#Cc1cnc2ccc(-c3ccc(S(=O)(=O)N4CCOCC4)cc3)cc2c1Nc1ccc(OCc2ccccc2)c(Cl)c1	0.28 µM	> 15 µM	> 15 µM	> 15 µM		> 50 µM	0.58 µM			0.41 µM		33%	
CN1CCCN(S(=O)(=O)c2ccc(-c3ccc4nncc(Nc5ccc(OCc6cccc(F)c6)c(Cl)c5)c4c3)cc2)CC1	0.027 µM	4.1 µM	7.3 µM	1.06 µM		2.2 µM	0.063 µM	0.58 µM		0.019 µM			
N#Cc1cnc2ccc(-c3cccc(N4CCOCC4)c3)cc2c1Nc1ccc(OCc2cccc(F)c2)c(Cl)c1	0.48 µM	> 15 µM	> 15 µM	> 15 µM		> 50 µM	1 µM			0.73 µM		49%	
CN1CCN(S(=O)(=O)c2ccc(-c3ccc4cnnc(Nc5ccc(OCc6cccc(F)c6)c(Cl)c5)c4c3)cc2)CC1	0.13 µM	> 3.2 µM	> 5 µM	> 4 µM		> 50 µM	0.43 µM	2 µM		0.38 µM			
O=S(=O)(c1ccc(-c2ccc3ccnc(Nc4ccc(OCc5ccccc5)c(Cl)c4)c3c2)cc1)N1CCOCC1	0.87 µM	> 15 µM	> 25 µM	> 15 µM		> 50 µM	5.5 µM	> 2.5 µM		4 µM			
Fc1cccc(COc2ccc(Nc3nncc4ccc(-c5cccc(N6CCOCC6)c5)cc34)cc2Cl)c1	0.11 µM	> 15 µM	> 15 µM	1.7 µM		> 50 µM	0.61 µM	0.29 µM		0.4 µM			
CN1CCCN(S(=O)(=O)c2ccc(-c3ccc4ncc(C#N)c(Nc5ccc(OCc6ccccc6)c(Cl)c5)c4c3)cc2)CC1	0.058 µM	1.6 µM	13 µM	2.3 µM		0.95 µM	0.084 µM	0.43 µM		0.058 µM			

— ChEMBL document CHEMBL3588845, “Protozoan Parasite Growth Inhibitors Discovered by Cross-Screening Yield Potent Scaffolds for Lead Discovery” (J Med Chem, 2015)
